The values below come from ChEMBL document CHEMBL5252672, “Inhibition of mitochondrial metabolism by (-)-jerantinine A: synthesis and biological studies in triple-negative breast cancer cells” (RSC Med Chem, 2023).

Calls of active or inactive are those of the source. No cut-off for these calls is given here.

Data set [1] concerns MDA-MB-231. Kind of data set: Antiproliferative activity against human MDA-MB-231 cells. It counts as functional, cell-based. The procedure, abridged: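 MDA-MB-231 cells grown in RPMI-1640 with 10% FBS at 37°C, 5% CO2. Seeded at 2000 cells/well, then exposed to graded compound concentrations, medium renewed every 2–3 days. On day 5, viability read by CyQUANT fluorescence (cellular DNA content).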

Data set [2] has as its system MDA-MB-231. Kind of data set: Induction of ROS generation in human MDA-MB-231 cells at 2.5 to 40 uM incubated for 24 hrs by bioluminescence assay. The class given is functional, cell-based. Particulars: dose 2.5-40 µM. In short, it runs like this: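 MDA-MB-231 cells stably carrying the lentiviral OxiLuc oxidative-stress reporter, sorted by FACS for mStrawberry. Plated at 5x10³ cells/well the day before, then given escalating doses for 24 h. Bioluminescence imaged on an IVIS Spectrum, and per-well photon flux quantified as photons/s/sr/cm².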

In data set [3] the test system is MDA-MB-231. Put plainly: Effect on metabolism in human MDA-MB-231 cells assessed as reduction in intracellular aspartate level at 5 uM incubated for 16 hrs by LC-MS based metabolomics analysis. It counts as functional, cell-based. The procedure, abridged:
(§1)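 MDA-MB-231 cells in RPMI-1640 plus 10% FBS, treated 16 h with DMSO vehicle or compound at 5 μM. Untargeted metabolic profiling followed, with normalized metabolite levels compared between treated and vehicle groups.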

Data set [4] can be described thus: Cytotoxicity against vincristine-resistant human VJ-300 cells. The class given is functional, cell-based.
Data set [5] in a line: Cytotoxicity against human MCF-10A cells. It counts as toxicity, cell-based.
Data set [6] relates to MDA-MB-231. Put plainly: Effect on metabolism in human MDA-MB-231 cells assessed as change in intracellular metabolite abundances at 5 uM incubated for 16 hrs by LC-MS based metabolomics analysis. The class given is functional, cell-based. The procedure, abridged: as §1
Data set [7] can be described thus: Effect on metabolism in human MDA-MB-231 cells assessed as reduction in argininosuccinic-acid level at 5 uM incubated for 16 hrs by LC-MS based metabolomics analysis. The class given is functional. Details: scale not given: the % may be the effect or the level left. In short, it runs like this: as §1
The nature of data set [8]: Effect on metabolism in human MDA-MB-231 cells assessed as reduction in N-acetylaspartate level at 5 uM incubated for 16 hrs by LC-MS based metabolomics analysis. The class given is functional. More on the design: scale not given: the % may be the effect or the level left. In short, it runs like this:
as §1

A short description of data set [9]: Effect on metabolism in human MDA-MB-231 cells assessed as reduction in carbamoyl aspartate level at 5 uM incubated for 16 hrs by LC-MS based metabolomics analysis. Details: scale not given: the % may be the effect or the level left. It counts as functional. In short, it runs like this:
as §1

Data set [10] can be described thus: Inhibition of pyrimidine biosynthesis in human MDA-MB-231 cells assessed as fold increase in cytidine levels at 5 uM incubated for 16 hrs by LC-MS based metabolomics analysis. It counts as functional. The procedure, abridged:
as §1

The test system of data set [11] is MCF7. Put plainly: Cytotoxicity against human MCF7 cells. The class given is functional, cell-based.
Data set [12] deals with T47D. Put plainly: Cytotoxicity against human T47D cells. It counts as functional, cell-based.

For `CC[C@]12C=CCN3CC[C@]4(C(=C(C(=O)OC)C1)Nc1cc(OC)c(OS(=O)(=O)F)cc14)[C@@H]32`, in data set [1], it took 3720 nM to reach half-maximal inhibition (IC50). For the same compound, the outcome in data set [2] and in data set [3] was inactive.
For `CC[C@]12C=CCN3CC[C@@]4(C5=CC(=O)C(OC)=CC5=NC4=C(C(=O)OC)C1)[C@@H]32`, it took 1960 nM to reach half-maximal inhibition in [1] (IC50). In addition, in data set [2], the outcome was inactive.
Taken in the same sequence, the figures for `CC[C@]12C=CCN3CC[C@]4(C(=C(C(=O)OC)C1)Nc1ccc(OS(=O)(=O)F)cc14)[C@@H]32` were 6170 nM and “inactive”.
Turning to `CC[C@]12C=CCN3CC[C@]4(C(=C(C(=O)OC)C1)Nc1cc(OC)c(OC(C)=O)cc14)[C@@H]32` [JERANTININE A ACETATE], the IC50 (usually the concentration that inhibits the measured activity by half) in data set [4] is 830 nM; in data set [1], 2600 nM; in data set [5], 18.8 µM.
For `CC[C@]12C=CCN3CC[C@]4(C(=C(C(=O)OC)C1)Nc1cc(OC)c(O)cc14)[C@@H]32` [JERANTININE A], the IC50 in data set [1] was determined as 1920 nM; in data set [5], 0.96 µM; in data set [11], 720 nM; in [12], 720 nM. Further, the outcome in data set [2], in data set [6] and in data set [3] was Active. The Activity in [7], in [8] and in data set [9] was 90% in each case. Also, the “fold change (FC)” value in data set [10] is 10.
The compound `CC[C@]12C=CCN3CC[C@]4(C(=C(C(=O)OC)C1)Nc1ccc(O)cc14)[C@@H]32` [MELODININE P] gave an IC50 in [1] of 1060 nM. Further, the result in [2] was Active.
The like results for `CC[C@]12C=CCN3CC[C@]4(C(=C(C(=O)OC)C1)Nc1ccccc14)[C@@H]32` [TABERSONINE] were, in that order, 5590 nM and “inactive”.
